Reference: ChEMBL document CHEMBL4402513, “Bio-Inspired Dual-Selective BCL-2/c-MYC G-Quadruplex Binders: Design, Synthesis, and Anticancer Activity of Drug-like Imidazo[2,1-i]purine Derivatives” (J Med Chem, 2020)
Active and inactive are the calls of the source. The rule behind the calls is not given here.

Key:
Quadruplex DNA [1] = assay: Binding affinity to synthetic BCL2 G4 quadruplex DNA assessed as change in melting temperature at 10 molar equiv to DNA measured after 10 mins by circular dichroism melting analysis; format: nucleic-acid assay
Outline: (§1)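 CD melting of folded DNA (G4 10 µM, duplex 15 µM) in 20 mM KCl, 5 mM KH2PO4 (pH 7.0), without and with 10 molar equivalents of ligand. Tm was taken from curve fitting, and ΔTm = Tm(DNA+ligand) − Tm(DNA). Runs were done in triplicate and averaged.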

Quadruplex DNA [2] = assay: Binding affinity to synthetic c-KIT1 G4 quadruplex DNA assessed as change in melting temperature at 10 molar equiv to DNA measured after 10 mins by circular dichroism melting analysis; format: nucleic-acid assay; outline: as §1
Quadruplex DNA [3] = assay: Binding affinity to human telomeric 23 G4 quadruplex DNA assessed as change in melting temperature at 10 molar equiv to DNA measured after 10 mins by circular dichroism melting analysis; format: nucleic-acid assay; outline: as §1
[4] = Binding affinity to synthetic 20-mer hairpin duplex DNA assessed as change in melting temperature at 10 molar equiv to DNA measured after 10 mins by circular dichroism melting analysis; outline: as §1
Quadruplex DNA [5] = assay: Binding affinity to synthetic c-MYC G4 quadruplex DNA assessed as change in melting temperature at 10 molar equiv to DNA measured after 10 mins by circular dichroism melting analysis; format: nucleic-acid assay; outline: as §1
[6] = Binding affinity to synthetic 20-mer hairpin duplex DNA assessed as change in chiral structure at 10 molar equiv to DNA measured after 10 mins by circular dichroism spectroscopic analysis
Outline: (§2)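 CD spectra of annealed DNA in 20 mM KCl, 5 mM KH2PO4 (pH 7.0). G4 DNAs were at 10 µM and duplex at 15 µM. Ligand (10 mM DMSO stock) was added at 10 molar equivalents. Spectra were recorded 10 min after addition at 20 °C over 230–360 nm, averaged over three scans and baseline corrected.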

Quadruplex DNA [7] = assay: Binding affinity to human telomeric 23 G4 quadruplex DNA assessed as change in chiral structure at 10 molar equiv to DNA measured after 10 mins by circular dichroism spectroscopic analysis; format: nucleic-acid assay; outline: as §2
Quadruplex DNA [8] = assay: Binding affinity to synthetic c-MYC G4 quadruplex DNA assessed as change in chiral structure at 10 molar equiv to DNA measured after 10 mins by circular dichroism spectroscopic analysis; format: nucleic-acid assay; outline: as §2
Quadruplex DNA [9] = assay: Binding affinity to synthetic c-KIT1 G4 quadruplex DNA assessed as change in chiral structure at 10 molar equiv to DNA measured after 10 mins by circular dichroism spectroscopic analysis; format: nucleic-acid assay; outline: as §2
Quadruplex DNA [10] = assay: Binding affinity to synthetic BCL2 G4 quadruplex DNA assessed as change in chiral structure at 10 molar equiv to DNA measured after 10 mins by circular dichroism spectroscopic analysis; format: nucleic-acid assay; outline: as §2
Jurkat [11] = assay: Down regulation of c-MYC mRNA expression in human Jurkat cells at 25 uM measured after 24 hrs by RT-qPCR analysis relative to control; format: functional
Outline: (§3)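 Jurkat cells were treated 24 h at 25 µM, and total RNA was extracted with TRI Reagent. 0.5 µg RNA was reverse transcribed with MMLV RT and random primers (22 °C 10 min, 42 °C 60 min). SYBR qPCR ran 40 cycles (95/59/72 °C) in duplicate with GAPDH as reference. Relative expression was calculated by the […] method from at least three independent experiments.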

Jurkat [12] = assay: Down regulation of c-MYC expression in human Jurkat cells at 25 uM measured after 24 hrs by Western blot analysis relative to control; format: functional
Outline: (§4)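 Jurkat cells treated 24 h at 25 µM were lysed in 50 mM Hepes pH 7.4, 50 mM NaCl, 1% Triton with protease inhibitors. Protein was quantified by Bradford and run on 10% SDS-PAGE to nitrocellulose. Blots were probed with anti-Bcl-2, anti-c-Myc and anti-β-actin and detected by ECL. Densitometry was normalised to β-actin and expressed as % of control; three independent experiments.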

Jurkat [13] = assay: Down regulation of BCL2 mRNA expression in human Jurkat cells at 25 uM measured after 24 hrs by RT-qPCR analysis relative to control; format: functional; outline: as §3
Jurkat [14] = assay: Induction of apoptosis in human Jurkat cells assessed as early apoptotic cells at 25 uM measured after 48 hrs by Annexin V-FITC/propidium iodide staining based flow cytometry (reference value: 0.3%); format: functional
Jurkat [15] = assay: Induction of apoptosis in human Jurkat cells assessed as late apoptotic cells at 25 uM measured after 48 hrs by Annexin V-FITC/propidium iodide staining based flow cytometry (reference value: 1.4%); format: functional
Jurkat [16] = assay: Cytotoxicity against human Jurkat cells assessed as cell viability at 50 uM measured after 48 hrs by combined MTT and trypan blue staining based cell counting assay relative to control; format: functional; conditions: read-out: Activity
Outline: (§5)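 Cells were seeded at 10^4/well (HDF 10^3), grown 24 h, then treated 48 h at 5–100 µM in 0.5% v/v DMSO. Read-outs were MTT (1 h, 37 °C, absorbance 550 nm; Jurkat handled by centrifugation) combined with trypan blue live/dead counting into a survival index versus untreated cells. IC50 came from nonlinear regression, n = 6 per experiment ×3 (n = 18), mean ± SEM.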

Jurkat [17] = assay: Down regulation of BCL2 expression in human Jurkat cells at 25 uM measured after 24 hrs by Western blot analysis relative to control; format: functional; outline: as §4
Jurkat [18] = assay: Induction of apoptosis in human Jurkat cells assessed as viable cells at 25 uM measured after 48 hrs by Annexin V-FITC/propidium iodide staining based flow cytometry (reference value: 97%); format: functional; conditions: read-out: Activity
Jurkat [19] = assay: Cytotoxicity against human Jurkat cells assessed as reduction in cell viability at 50 uM measured after 48 hrs by combined MTT and trypan blue staining based cell counting assay; format: functional; outline: as §5

Structure (SMILES)	ΔTm (Quadruplex DNA [1])	ΔTm (Quadruplex DNA [2])	ΔTm (Quadruplex DNA [3])	ΔTm [4]	ΔTm (Quadruplex DNA [5])	other results
CC(C)(C)Nc1c(-c2ccccc2F)nc2c3ncn(CCN4CCCC4)c3ncn12	5 °C	2.1 °C	1.1 °C	0.3 °C	5.8 °C	
CN(C)CCCn1cnc2c1ncn1c(NC(C)(C)C)c(-c3ccc(N(C)C)cc3)nc21	16.9 °C	11.9 °C	7.2 °C		> 25 °C	
CN(C)c1ccc(-c2nc3ccn(CCN4CCOCC4)c(=O)n3c2NC(C)(C)C)cc1						Activity [6]: inactive; Activity (Quadruplex DNA [7]): inactive; Activity (Quadruplex DNA [8]): inactive; Activity (Quadruplex DNA [9]): inactive; deltaTm (Quadruplex DNA [1]): inactive; deltaTm (Quadruplex DNA [2]): inactive; Activity (Quadruplex DNA [10]): inactive; deltaTm (Quadruplex DNA [3]): inactive; deltaTm [4]: inactive; deltaTm (Quadruplex DNA [5]): inactive
CN(C)CCCn1cnc2c1ncn1c(NC(C)(C)C)c(-c3ccc(N4CCOCC4)cc3)nc21	10.1 °C	5.1 °C	3.8 °C	9.7 °C	9.5 °C	
CN(C)c1ccc(-c2nc3c4ncn(CCCN)c4ncn3c2NC(C)(C)C)cc1	1.7 °C	1.4 °C	-0.1 °C	0.5 °C	1.1 °C	
CC(C)(C)Nc1c(-c2ccccc2OCCN2CCOCC2)nc2c3ncn(CCN4CCOCC4)c3ncn12	1.9 °C	0.8 °C	0.1 °C	1.2 °C	1.9 °C	
CC(C)(C)Nc1c(-c2ccc(Cl)cc2)nc2c3ncn(CCN4CCCC4)c3ncn12	4.5 °C	2.3 °C	2.3 °C	1.9 °C	6.4 °C	
CC(C)(C)Nc1c(-c2ccc(Cl)cc2)nc2c3ncn(CCN4CCOCC4)c3ncn12	2.1 °C	1.1 °C	0.3 °C	-0.5 °C	1.6 °C	
CC(C)(C)Nc1c(-c2ccccc2F)nc2c3ncn(CCN4CCOCC4)c3ncn12	2.6 °C	1 °C	0.7 °C	0.5 °C	1.9 °C	
CN(C)CCCn1cnc2c1ncn1c(NC(C)(C)C)c(-c3ccccc3F)nc21	8.2 °C	2.6 °C	1.2 °C	0.2 °C	11.5 °C	Activity (Jurkat [11]): 56%; Activity (Jurkat [12]): Active; Activity (Jurkat [13]): 43%; Activity (Jurkat [14]): 13%; Activity (Jurkat [15]): 68%; viability at 50 µM (Jurkat [16]): 60%; Activity (Jurkat [17]): Active; viability at 25 µM (Jurkat [18]): 16%
CN(C)c1ccc(-c2nc3c4ncn(CCN5CCOCC5)c4ncn3c2NC(C)(C)C)cc1	9.2 °C	5.2 °C	2.4 °C	1.9 °C	7.2 °C	Activity [6]: inactive; Activity (Quadruplex DNA [7]): inactive; Activity (Quadruplex DNA [8]): inactive; Activity (Quadruplex DNA [9]): inactive; Activity (Quadruplex DNA [10]): inactive
CC(C)(C)Nc1c(-c2ccc(N3CCOCC3)cc2)nc2c3ncn(CCN4CCOCC4)c3ncn12	4.9 °C	1.9 °C	1 °C	1.5 °C	2.1 °C	Activity (Jurkat [19]): Active; Activity (Jurkat [11]): 27%; Activity (Jurkat [12]): Active; Activity (Jurkat [14]): 8%; Activity (Jurkat [15]): 9%; Activity (Jurkat [17]): Active; viability at 25 µM (Jurkat [18]): 79%
CN(C)c1ccc(-c2nc3c4ncn(CCN5CCCC5)c4ncn3c2NC(C)(C)C)cc1	13.4 °C	7.3 °C	4.8 °C	7.5 °C	19.5 °C	
CN(C)CCCOc1ccccc1-c1nc2c3ncn(CCCN(C)C)c3ncn2c1NC(C)(C)C	7.8 °C	4.5 °C	5.7 °C	3.5 °C	> 25 °C	
CC(C)(C)Nc1c(-c2ccc(N3CCOCC3)cc2)nc2c3ncn(CCN4CCCC4)c3ncn12	9.1 °C	2.9 °C	2.2 °C	6 °C	8.7 °C	
CC(C)(C)Nc1c(-c2ccc(Cl)cc2)nc2[nH]c(=O)c3ncn(CCN4CCOCC4)c3n12						Activity [6]: inactive; Activity (Quadruplex DNA [7]): inactive; Activity (Quadruplex DNA [8]): inactive; Activity (Quadruplex DNA [9]): inactive; deltaTm (Quadruplex DNA [1]): inactive; deltaTm (Quadruplex DNA [2]): inactive; Activity (Quadruplex DNA [10]): inactive; deltaTm (Quadruplex DNA [3]): inactive; deltaTm [4]: inactive; deltaTm (Quadruplex DNA [5]): inactive
CC(C)(C)Nc1c(-c2ccccc2OCCN2CCCC2)nc2c3ncn(CCN4CCCC4)c3ncn12	7.1 °C	4.5 °C	4.9 °C	2.2 °C	8.4 °C	
CN(C)c1ccc(-c2nc3c4ncn(CCCNC(=N)N)c4ncn3c2NC(C)(C)C)cc1	2.8 °C	2.1 °C	0.6 °C	0.2 °C	2.5 °C	
